Laboratory results as given in the array DNA melting data of Ke et al. (doi:10.1101/2024.01.08.574731).

Tests used:
[1] = folding enthalpy; higher = less favourable; fluorescence melt of hairpins on a sequencing array, two-state fit; conditions: sodium 0.088 M
Summary of the method: (§1)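 Library hairpins on a sequenced MiSeq flow cell carried annealed Cy3 and quencher oligos, and their Cy3 fluorescence was imaged in 50 mM Na-HEPES pH 8.0 with 25 mM NaCl, in 2.5 °C steps up to 60 °C. Signals were normalised to Cy3 before quenching and to control constructs. Melting temperature and folding enthalpy were obtained from bootstrapped two-state fits, combined by inverse-variance weighting across four replicates, and the fitted temperatures were then raised by 9.35 °C to match UV melts.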

[2] = melting temperature; fluorescence melt of hairpins on a sequencing array, two-state fit, raised by 9.35 °C to match UV melts; conditions: sodium 0.088 M
Summary of the method: as §1

Sequence | folding enthalpy [1] | Tm [2]
GGTGGCGGAAACACCACC (((((.(....).))))) | -42.3 kcal/mol | 53.8 °C
GGTGGGCGAAAGCCTACC (((.(((....))).))) | -22.3 kcal/mol | 65.6 °C
GGTGGGGAAACCCACC ((((((....)))))) | -42.9 kcal/mol | 68.1 °C
GGTGGGGGAAACCCCGCC ((.((((....)))).)) | -27.5 kcal/mol | 61.4 °C
GGTGGGGGAAACCCCGTC (..((((....))))..) | -12 kcal/mol | 38.2 °C
GGTGGGGGAAACTCCGCC ((.((.(....).)).)) | -26.4 kcal/mol | 49.6 °C
GGTGGTGGAAACGTCACC ((((..(....)..)))) | -23.4 kcal/mol | 44.5 °C
GGTGTACGAAAGTAACC (((.(((....)))))) | -24.5 kcal/mol | 47.8 °C
GGTGTAGGAAACTGTACC (((..((....))..))) | -19.3 kcal/mol | 29.6 °C
GGTGTATCGAAAGATACC (((..(((....)))))) | -14.7 kcal/mol | 43.3 °C
GGTGTCCCGAAAGGGACC (((..(((....)))))) | -9.51 kcal/mol | 49.5 °C
GGTGTCGAAAGACATACC ((((((....)))..))) | -13.9 kcal/mol | 43.5 °C
GGTGTCGAAAGACCAACC ((((((....)))..))) | -15.3 kcal/mol | 37.5 °C
GGTGTCGAAAGACCTACC ((((((....)))..))) | -16.1 kcal/mol | 33.8 °C
GGTGTCGAAAGACGGACC ((((((....)))..))) | -16.6 kcal/mol | 40.3 °C
GGTGTCGGAAACGACATC (.(((((....))))).) | -26.8 kcal/mol | 54 °C
GGTGTGAAAACACC (((((....))))) | -30.9 kcal/mol | 57.3 °C
GGTGTGCGAAAGCAAACC (((.(((....))).))) | -35.5 kcal/mol | 56 °C
GGTGTGCGAAAGCATACC (((.(((....))).))) | -38.4 kcal/mol | 63.6 °C
GGTGTGTCGAAAGACACC (((..(((....)))))) | -10.2 kcal/mol | 47.8 °C
GGTGTTGGAAACAACGCC ((.((((....)))).)) | -36.1 kcal/mol | 57.3 °C
GGTGTTGGAAACAATGCC ((..(((....)))..)) | -21 kcal/mol | 41.8 °C
GGTTAACGAAAGTTACC (((.(((....)))))) | -21.9 kcal/mol | 43.9 °C

Sequence | folding enthalpy [1] | Tm [2]
GGTTAACGAAAGTTCACC (((.(((....))).))) | -31.3 kcal/mol | 43 °C
GGTTAAGAAATTAACC ((((((....)))))) | -23.8 kcal/mol | 43.5 °C
GGTTAAGGAAACTTAACC (((((((....))))))) | -38.5 kcal/mol | 52.7 °C
GGTTACCGAAAGGTTACC (((.(((....))).))) | -30.3 kcal/mol | 52.6 °C
GGTTACGAAAGTAATACC ((((((....)))..))) | -14.9 kcal/mol | 33.5 °C
GGTTACGAAAGTATGACC ((((((....)))..))) | -15.1 kcal/mol | 30.4 °C
GGTTACGAAAGTATTACC ((((((....)))..))) | -15.2 kcal/mol | 29.6 °C
GGTTACGGAAACATAACC (((((.(....).))))) | -17 kcal/mol | 35.8 °C
GGTTACGGAAACGTAGCC ((.((((....)))).)) | -28.6 kcal/mol | 51.7 °C
GGTTACGGAAACGTAGTC (..((((....))))..) | -12.7 kcal/mol | 25.7 °C
GGTTAGCGAAAGCTTACC (((.(((....))).))) | -23.2 kcal/mol | 52 °C
GGTTAGGGAAACCTGATC (.(.(((....))).).) | -11.7 kcal/mol | 31 °C
GGTTATCGAAAGATGACC (((.(((....))).))) | -48.6 kcal/mol | 51.7 °C
GGTTATGGAAACACAACC ((((.((....)).)))) | -24.6 kcal/mol | 33.8 °C
GGTTATGGAAACATAACC (((((((....))))))) | -41.1 kcal/mol | 55.6 °C
GGTTCAGGAAACTGGATC (.(.(((....))).).) | -10.2 kcal/mol | 30 °C
GGTTCCCCGAAAGGGACC (((..(((....)))))) | -17.9 kcal/mol | 45 °C
GGTTCCCGAAAGGGGACC (((.(((....))).))) | -30.8 kcal/mol | 67.6 °C
GGTTCCGAAAGGAGAACC ((((((....)))..))) | -24.5 kcal/mol | 45.1 °C
GGTTCCGGAAACGAAACC ((((.((....)).)))) | -24.8 kcal/mol | 42.9 °C
GGTTCCGGAAACGGAGTC (..((((....))))..) | -11.7 kcal/mol | 34.1 °C
GGTTCCGGAAACGGGATC (.(.(((....))).).) | -19.4 kcal/mol | 39.9 °C
GGTTCCTCGAAAGAGACC (((..(((....)))))) | -10.1 kcal/mol | 25.8 °C

Sequence | folding enthalpy [1] | Tm [2]
GGTTCGGGAAACCGAACC (((((((....))))))) | -38.2 kcal/mol | 69.2 °C
GGTTCGGGAAACCGAGTC (..((((....))))..) | -13.1 kcal/mol | 36.5 °C
GGTTCTGGAAACAGAATC (.(((((....))))).) | -34.2 kcal/mol | 45 °C
GGTTCTGGAAACAGAGCC ((.((((....)))).)) | -30.5 kcal/mol | 50.6 °C
GGTTCTGGAAACAGGACC (((.(((....))).))) | -45.3 kcal/mol | 50.6 °C
GGTTCTTCGAAAGAAACC (((..(((....)))))) | -13.4 kcal/mol | 29.1 °C
GGTTGACGAAAGTCTACC (((.(((....))).))) | -33.1 kcal/mol | 53.8 °C
GGTTGAGGAAACTTGACC (((..((....))..))) | -14.6 kcal/mol | 32.1 °C
GGTTGCCCGAAAGGGACC (((..(((....)))))) | -11.5 kcal/mol | 37.9 °C
GGTTGCGAAAGCAAAACC ((((((....)))..))) | -19.5 kcal/mol | 48.9 °C
GGTTGCGAAAGCAATACC ((((((....)))..))) | -13.3 kcal/mol | 42.9 °C
GGTTGCGAAAGCACAACC ((((((....)))..))) | -19.6 kcal/mol | 44.2 °C
GGTTGCGGAAACGCGATC (.(.(((....))).).) | -19.7 kcal/mol | 41.7 °C
GGTTGCGGAAACGTAGCC ((.(.((....)).).)) | -27.3 kcal/mol | 40.2 °C
GGTTGCGGAAACGTGACC (((..((....))..))) | -32.2 kcal/mol | 48.8 °C
GGTTGGCCGAAAGGCACC (((..(((....)))))) | -12.8 kcal/mol | 41.4 °C
GGTTGGCGAAAGCCGACC (((.(((....))).))) | -29.3 kcal/mol | 69.3 °C
GGTTGGGGAAACCCAACC (((((((....))))))) | -36.8 kcal/mol | 66.4 °C
GGTTGGGGAAACCCAGCC ((.((((....)))).)) | -42.9 kcal/mol | 53.7 °C
GGTTGGGGAAACTCAGCC ((.((.(....).)).)) | -30.7 kcal/mol | 36.1 °C
GGTTGTCGAAAGACGACC (((.(((....))).))) | -39.9 kcal/mol | 58.8 °C
GGTTGTCGAAAGACTACC (((.(((....))).))) | -46 kcal/mol | 52 °C
GGTTTACGAAAGTACACC (((.(((....))).))) | -28.3 kcal/mol | 45.2 °C

Sequence | folding enthalpy [1] | Tm [2]
GGTTTCGAAAGAACGACC ((((((....)))..))) | -14.4 kcal/mol | 29.6 °C
GGTTTCGAAAGAACTACC ((((((....)))..))) | -10.1 kcal/mol | 29.4 °C
GGTTTCGAAAGAAGAACC ((((((....)))..))) | -18.3 kcal/mol | 31.5 °C
GGTTTCGAAAGAAGCACC ((((((....)))..))) | -16.5 kcal/mol | 28.6 °C
GGTTTCGGAAACGAGACC (((.(((....))).))) | -33.1 kcal/mol | 50 °C
GGTTTGAAAAAACC (((((....))))) | -25 kcal/mol | 46.3 °C
GGTTTGGGAAACCGAACC ((((.((....)).)))) | -34.2 kcal/mol | 52.3 °C
GGTTTGGGAAACTAAGCC ((.((.(....).)).)) | -13.6 kcal/mol | 30.2 °C
GGTTTTGCGAAAGCAACC (((..(((....)))))) | -11.9 kcal/mol | 30.2 °C
GGTTTTGGAAACGAAACC (((((.(....).))))) | -43.9 kcal/mol | 47.5 °C
GTAAAACCGAAAGGTTAC (((..(((....)))))) | -14.9 kcal/mol | 31 °C
GTAAAACGAAAGTTATAC (((.(((....))).))) | -14.8 kcal/mol | 31.6 °C
GTAAAAGGAAACTTTTGC (.(((((....))))).) | -24.1 kcal/mol | 33.5 °C
GTAAACGAAAGTTTCTAC ((((((....)))..))) | -12.3 kcal/mol | 30.2 °C
GTAAACGAAAGTTTGTAC ((((((....)))..))) | -15.1 kcal/mol | 27.6 °C
GTAAACGAAAGTTTTTAC ((((((....)))..))) | -12 kcal/mol | 24.9 °C
GTAAACGGAAACGTTTGC (.(((((....))))).) | -26.1 kcal/mol | 48.5 °C
GTAAATCGAAAGATATAC (((.(((....))).))) | -12.1 kcal/mol | 29.7 °C
GTAAATGGAAACATTTGC (.(((((....))))).) | -28.9 kcal/mol | 38.6 °C
GTAACACGAAAGTGCTAC (((.(((....))).))) | -28.4 kcal/mol | 43.7 °C
GTAACACGAAAGTGGTAC (((.(((....))).))) | -41.3 kcal/mol | 55.1 °C
GTAACACGAAAGTGTAC (((.(((....)))))) | -14 kcal/mol | 42.8 °C
